Where “and” joins values, the source holds several entries; their conditions need not be identical. Equal values may be shown once. Out of some 340,000 compounds screened, about 3,000 (0.88%) were called active.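 The calls were made as follows: active = inhibition above about 50% at 20 µM (limit read from the data); inactive = the rest.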 The full list was thinned out, with actives kept by preference. Some structures have more than one record in an assay (separate samples or runs), and their calls can disagree.
These compounds were tested against Carboxy-terminal domain RNA polymerase II polypeptide A small phosphatase 1 (Homo sapiens) (UniProt Q9GZU7) (assay: inhibition of human SCP1 dephosphorylation activity – biochemical, colorimetric, uHTS, primary screen (AID 493091;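 also: plate controls were DMSO wells with enzyme for no effect and wells lacking enzyme for full effect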)). Conditions: Recombinant Scp1, phosphopeptide, malachite green phosphate absorbance; at 20 µM; stronger effect = higher value.
Method in brief: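 assay system = SCP-1 phosphatase catalytic domain, residues 76-261 | buffer or medium = 50 mM Tris acetate pH 5.5, 0.005% Tween-20, 10 mM MgCl2 | incubation = enzyme reaction 45 min at room temperature, colour 5 min, stabilisation 30 min | signal = Phosphate-binding colour reagent, absorbance read at 630 nm | measure = % inhibition at 20 µM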

Chain of Carboxy-terminal domain RNA polymerase II polypeptide A small phosphatase 1 (Homo sapiens) (Q9GZU7 76-261 limits assumed): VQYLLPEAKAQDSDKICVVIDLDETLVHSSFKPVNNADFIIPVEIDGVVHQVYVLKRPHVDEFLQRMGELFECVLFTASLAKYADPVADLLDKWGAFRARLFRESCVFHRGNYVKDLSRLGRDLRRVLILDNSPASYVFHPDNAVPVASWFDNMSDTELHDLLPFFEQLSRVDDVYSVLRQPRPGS

SMILES | inhibition
O=C1N/C(=C/c2cccn2-c2ccccc2)C(=O)N1c1cccc(Cl)c1 | -4.36% (inactive)
Cc1ccc2cc(/C=N/Nc3ccc(C(=O)O)cc3)c(Cl)nc2c1 | 0.89% (inactive)
O=C(CN1CCN(c2ccc(Cl)cc2)CC1)c1ccccc1 | 52% (active)
CCOC(=O)N1CCN(C(=O)C2CC(c3ccc(F)cc3)=NO2)CC1 (stereo unspecified) | -0.41% (inactive)
O=S(=O)(Nc1ccc(O)c2ccccc12)c1ccc(OC(F)(F)F)cc1 | -14.4% (inactive)
COCCNC(=S)N1CCN(C)CC1 | -7.43% (inactive)
O/N=C1\CC2(Cc3nonc31)OCCO2 | -5.88% (inactive)
O=C(COC(=O)c1cccs1)NCc1cccs1 | -4.94% (inactive)
Clc1ccccc1CSc1nnc(-c2ccco2)c(-c2ccco2)n1 | 76.5% (active)
CC(C)(CNC(=O)CNC(=O)C1CCCCC1)N1CCOCC1 | -8.57% (inactive)
CO/N=C(\C(=O)N[C@@H]1C(=O)N2C(C(=O)O)=C(COC(C)=O)CS[C@H]12)c1csc(N)n1 (stereo in doubt) | 69.7% (active) and 11.4% (inactive) and 72.2% (active)
Cc1nn(Cc2ccccc2)c(C)c1C(=O)NCCN1C(=O)S/C(=C\c2ccc(F)cc2)C1=O | -5.22% (inactive)
CN(C(=O)COC(=O)c1cc(-c2ccco2)nc2ccccc12)C1CCS(=O)(=O)C1 (stereo unspecified) | 88.8% (active)
Cc1noc(C)c1NC(=O)Nc1ccc2c(c1)C(=O)N([C@H](C)CO)C[C@H](C)[C@@H](CN(C)C(=O)Nc1ccc(C(F)(F)F)cc1)O2 | 50.3% (active)
O=C(COc1ccccc1)Nc1ccc(N2CCN(C(=O)c3cccs3)CC2)cc1 | -5.15% (inactive)
CC(C)OCC(O)CN1CCN(C(c2ccccc2)c2ccccc2)CC1 (stereo unspecified) | -1.8% (inactive)
O=C(COC(=O)c1cccnc1Cl)NC12CC3CC(CC(C3)C1)C2 | -2.71% (inactive)
Cc1ccc(CNC(=O)C(=O)c2cn(CC(=O)N3CCCC3)c3ccccc23)cc1 | -10.2% (inactive)
Cc1ccc(CCNC(=O)c2ccc3nc4ccccc4c(=O)n3c2)cc1 | 60.3% (active)
COc1cccc(NC(C)=[N+](C)CCNS(=O)(=O)c2ccc(Cl)cc2)c1 | 105% (active)
CCCCCN(C(=O)CCC(=O)OCC(=O)NC1CCC(C)CC1)c1c(N)n(CCCC)c(=O)[nH]c1=O (stereo unspecified) | 3.11% (inactive)
O=C(CCNC(=O)c1ccccc1Cl)NN=Cc1ccco1 | 10.6% (inactive)
Cc1noc(C)c1NC(=O)Nc1cccc2c1O[C@H](CN(C)C(=O)Nc1ccccc1)[C@@H](C)CN([C@H](C)CO)C2=O | -8.19% (inactive)

SMILES | inhibition
CC1(C)CCc2nc(SCc3ccccc3)c(C#N)cc2C1 | -11.5% (inactive)
CC(C)(C)C1CCc2c(sc3nc(SCC(N)=O)nc(N)c23)C1 (stereo unspecified) | 5.56% (inactive)
Cc1nc2cc(NC(=O)CSc3nc4c(C)cccc4cc3C#N)ccc2s1 | 20.8% (inactive)
COc1ccc(NC(=O)CN(C)C(=O)c2cc(-c3ccc(C)o3)nc3ccccc23)cc1 | -3.85% (inactive)
CN(C)CCCN(C(=O)c1ccc(S(=O)(=O)N2CCCCCC2)cc1)c1nc2ccc(Br)cc2s1 | 11.7% (inactive)
S=C(NCc1ccco1)NCc1ccccc1Cl | -4.7% (inactive)
COc1ccc(OC)c(NC(=O)Cc2cccs2)c1 | 14.5% (inactive)
CSc1ccccc1NC(=O)C(C)N1C(=O)c2ccccc2S1(=O)=O (stereo unspecified) | 39.4% (inactive)
N#Cc1c(N2CCCCC2)nc(N)c2c(N)nc(SCC(=O)O)cc12 | 65.9% (active)
O=S1(=O)CC/C(=N\Nc2ccc(F)cc2)c2ccsc21 | -1.87% (inactive)
COc1ccc(OC)c(NC(=O)CSc2nc(-c3ccccc3)cc(=O)[nH]2)c1 | 81.5% (active)
COc1ccc(N2CCN(C(=O)CSc3nnc4ncccn34)CC2)cc1 | -6.4% (inactive)
Oc1[nH]c2ccccc2c1N=Nc1c(F)c(F)c(F)c(F)c1F | -10.4% (inactive)
CCOc1ccc(C(=O)CCN2CCOCC2)cc1 | -2.17% (inactive)
COc1ccc2cc(C3=CC(=O)C[C@H](c4ccc5c(c4)OCO5)C3)ccc2c1 | -11% (inactive)
CSc1ccc(C#N)cc1NC(=O)c1cccc(Cl)c1 | -21.5% (inactive)
CSc1ccc(Cl)c(C(=O)OCC(=O)N2CCNC2=O)c1 | 0.5% (inactive)
O=C(NNC(=O)c1ccc2ccccc2c1)c1ccc(Cl)cc1 | 99.5% (active)
Cc1nnc(SCC2=C(C(=O)O)N3C(=O)C(NC(=O)Cn4nc(C)c(Cl)c4C)C3SC2)s1 (stereo unspecified) | 14.4% (inactive)
C[C@H](CO)N1C[C@H](C)[C@@H](CN(C)C(=O)NC2CCCCC2)Oc2ccc(NC(=O)c3ccncc3)cc2C1=O | 57.7% (active)
O=C(Nc1cccnc1)c1cc([N+](=O)[O-])ccc1Cl | -5.04% (inactive)
CN(CCc1ccccn1)S(=O)(=O)c1ccc2c3c(cccc13)C(=O)N2 | 0.36% (inactive)
COC(=O)Cc1c(-c2[nH]c3ccccc3c2CC(=O)OC)[nH]c2ccccc12 | -13.3% (inactive)

From PubChem BioAssay AID493091 (Sanford-Burnham Center for Chemical Genomics, 2011)
